From PubChem
Rows were chosen to be rich in hits. Some 3.1% of all compounds tested hit in one or more screens of this group.
KCNK3 block = human KCNK3 channel inhibitors, primary screen, CHO cells, FluxOR thallium flux, B-score | Potassium channel subfamily K member 3 (Homo sapiens), O14649 | FluxOR fluorescence; stronger effect = lower value | B-score at 10 µM | 340,000 compounds, 0.84% hits;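 active = B-score under library mean minus 4 SD, starting fluorescence ratio at most library mean plus 5 SD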;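 also: more negative B-score means stronger inhibition of thallium flux through KCNK3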
KCNK9 block = KCNK9 potassium channel inhibitors, primary screen, HEK293 cells, thallium flux. Potassium channel subfamily K member 9 (Homo sapiens), Q9NPC2. FluxOR thallium flux fluorescence; stronger effect = lower value. B-score at 10 µM. 310,000 compounds, 1.2% hits. AID 488922, 2010;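 active = ratio B-score over 3 SD below the library mean, with starting fluorescence within 5 SD of its mean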;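 also: negative B-score means less thallium flux so channel inhibition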
KCNQ1 act = potentiators or activators of KCNQ1 channel, primary screen, cell-based, thallium flux, high-throughput; Potassium voltage-gated channel subfamily KQT member 1 (Homo sapiens), P51787; CHO-K1 KCNQ1, thallium flux FluxOR fluorescence; stronger effect = higher value; B-score at 10 µM; 310,000 compounds, 0.35% hits; AID 2648, 2010;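 active = fluorescence ratio B-score, a plate-corrected score, at least three library SD, with initial intensity B-score within 5 SD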
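Medium – assay buffer, equal DMSO in all wells · Material – CHO-K1 cell line with stable KCNQ1 potassium channel expression · Signal – kinetic FluxOR thallium fluorescence, 10-s 1-Hz baseline, 110-s post-stimulus read · Compound – single concentration per compound, DMSO matched to controls · Schedule – 37 °C overnight plating, 90-min dark dye load, 20-min compound pretreatment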
hERG protect = hERG rescue from dofetilide block, primary screen, cell-based, CHO-hERG, FluxOR thallium flux, dofetilide IC70; Voltage-gated inwardly rectifying potassium channel KCNH2 (Homo sapiens), Q12809; dofetilide IC70 present; activation (rescue from dofetilide block), less the hit threshold, % at 10 µM; 310,000 compounds, 0.51% hits; AID 1511, 2009;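 active = activation above the mean of controls blocked by dofetilide plus 5 SD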;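 also: thallium influx through hERG after potassium depolarization seen as dye fluorescence rise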
Target sequence (Q12809 whole entry, looked up): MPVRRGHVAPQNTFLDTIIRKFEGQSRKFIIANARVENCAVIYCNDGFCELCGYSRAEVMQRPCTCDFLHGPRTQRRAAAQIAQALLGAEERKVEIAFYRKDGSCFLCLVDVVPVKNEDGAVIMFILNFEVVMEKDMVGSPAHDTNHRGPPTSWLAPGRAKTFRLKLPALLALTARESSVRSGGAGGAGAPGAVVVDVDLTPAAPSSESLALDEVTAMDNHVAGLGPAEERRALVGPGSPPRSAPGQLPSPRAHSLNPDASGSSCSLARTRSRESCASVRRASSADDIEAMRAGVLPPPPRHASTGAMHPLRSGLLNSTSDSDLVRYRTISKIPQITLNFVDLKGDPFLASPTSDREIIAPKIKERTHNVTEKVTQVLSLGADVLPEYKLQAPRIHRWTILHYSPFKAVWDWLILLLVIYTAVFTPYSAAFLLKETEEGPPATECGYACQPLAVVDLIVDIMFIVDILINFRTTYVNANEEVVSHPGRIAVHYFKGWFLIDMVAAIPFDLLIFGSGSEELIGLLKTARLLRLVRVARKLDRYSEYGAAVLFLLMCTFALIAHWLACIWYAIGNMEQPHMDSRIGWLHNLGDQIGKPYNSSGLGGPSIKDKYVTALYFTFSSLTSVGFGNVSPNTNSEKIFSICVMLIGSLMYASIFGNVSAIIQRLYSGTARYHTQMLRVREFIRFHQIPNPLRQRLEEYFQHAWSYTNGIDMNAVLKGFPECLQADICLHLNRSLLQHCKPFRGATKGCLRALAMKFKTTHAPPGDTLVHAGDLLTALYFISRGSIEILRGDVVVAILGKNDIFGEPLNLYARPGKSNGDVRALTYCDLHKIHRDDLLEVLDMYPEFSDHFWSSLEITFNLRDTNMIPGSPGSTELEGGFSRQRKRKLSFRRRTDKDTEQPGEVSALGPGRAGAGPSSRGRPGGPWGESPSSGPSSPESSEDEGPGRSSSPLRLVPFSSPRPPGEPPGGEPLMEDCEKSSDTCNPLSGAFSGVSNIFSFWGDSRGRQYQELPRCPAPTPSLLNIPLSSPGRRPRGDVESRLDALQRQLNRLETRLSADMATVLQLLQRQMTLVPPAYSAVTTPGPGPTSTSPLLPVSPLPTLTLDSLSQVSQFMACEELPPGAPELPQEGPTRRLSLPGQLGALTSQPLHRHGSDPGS
KCNQ1 block = inhibitors of human KCNQ1 channel, primary screen, cell-based, thallium flux, high-throughput | B-score at 10 µM | Potassium voltage-gated channel subfamily KQT member 1 (Homo sapiens), P51787 | AID 2642, 2010 | CHO-K1 KCNQ1, FluxOR thallium flux fluorescence; stronger effect = higher value | 310,000 compounds, 1.3% hits;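 active = compounds whose thallium flux B-score, printed positive for inhibition, exceeds three library SD while starting fluorescence stays within three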;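 also: channel opened by potassium depolarization with thallium stimulus after 20 min compound exposure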
KCNK9 block conf = KCNK9 potassium channel inhibitors, confirmation, HEK293 cells, thallium flux, duplicate. shares compounds with KCNK9 block. FluxOR thallium flux fluorescence. inhibition, % at 10 µM. 4,900 compounds, 43% hits. AID 492992, 2010;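 active = thallium signal inhibited by more than 5 SD of the compound-free buffer control wells, on both duplicate plates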;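 also: 0% = assay buffer control wells without compound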
Kir21 sel = mouse Kir2.1 channel inhibition, confirmation, selectivity assay for KCNK9 modulator project, cell-based, HEK293, thallium flux. shares compounds with KCNK9 block. AID 492993, 2010. 4,900 compounds, 4% hits. Kir2.1 cells, FluxOR thallium flux fluorescence. inhibition, % at 10 µM;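 active = thallium signal drop more than 5 SD beyond the mean of the no-compound control wells, seen in both duplicate plates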;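 also: signal is fluorescence rise after thallium addition divided by baseline fluorescence; plate controls were assay buffer only for no effect and full block by chlorpromazine control for full effect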
KCNK9 uninduced = thallium flux in non-induced HEK293 cells, confirmation, counter-screen for KCNK9 inhibitor project, cell-based, second counter screen, non-induced KCNK9-HEK293. FluxOR thallium flux. inhibition, % at 10 µM. 4,900 compounds, 40% hits. shares compounds with KCNK9 block;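 active = thallium signal drop beyond 5 SD of the untreated control mean, on both duplicate plates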;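 also: plate controls were buffer only IC0 wells for no effect and SID17386958 at its maximal inhibitory level for full effect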
* hit, by the source's call; i = inactive; x = not tested or not shown; ! = repeats disagree.

SMILES | KCNK3 block | KCNK9 block | KCNQ1 act | hERG protect | KCNQ1 block | KCNK9 block conf | Kir21 sel | KCNK9 uninduced
CCOC(=O)c1c(NC(=O)CSc2nnnn2C)sc(C)c1C | i | i | i | -7 | i | x | x | x
COC(=O)c1ccc(C(=O)OC)c(NC(=O)CN(C)Cc2cccc(Cl)c2Cl)c1 | i | -12* | i | -12 | i | 80%* | i | 46%*
COc1cccc(CN(C)Cc2cc(=O)oc3cc(O)c(Cl)cc23)c1 | i | i | i | -14 | i | x | x | x
Cc1ccc(NS(=O)(=O)c2cccc(C(=O)NCCc3c[nH]c4ccccc34)c2)c(C)c1 | i | i | i | -17 | i | i | i | 27%*
CCOC(=O)[C@@H]1[C@H]2COc3ccccc3[C@@H]2N2C(=O)N(c3ccc(OC)cc3)C(=O)[C@@]12C | i | i | i | -4 | i | x | x | x
CC(=O)C1=C(C)NC(SCC(=O)c2cc(Cl)ccc2Cl)=C(C#N)C1c1ccco1 (configuration not stated) | -14* | -14* | i | -6 | 11* | 74%* | i | 35%*
CC(C)(C)C(C(=O)n1cccc1C#N)c1ccccc1 (configuration not stated) | i | x | x | x | x | x | x | x
Cc1cccc(NCN2C(=O)c3ccncc3C2=O)n1 | i | i | i | -6 | i | i | i | i
CCN(CC)c1ccc(-c2nn3c(-c4n[nH]c5c4CCC5)nnc3s2)cc1 | -9* | -14* | i | -12 | i | 44%* | i | 36%*
COc1cccc(C(=O)Nc2c(F)c(F)c(F)c(F)c2F)c1 | i | i | i | -11 | i | x | x | x
O=C(COC(=O)CCC(=O)N1CCOCC1)Nc1ccc(Br)cc1Br | i | x | x | x | x | x | x | x
COc1ccc(OC)c(CCNC(=O)c2ccc3c(c2)N(Cc2ccc(F)cc2)CCS3)c1 | -10* | -11* | i | -11 | 7* | 69%* | i | 32%*
Cc1cccc(Nc2nc(N)c([N+](=O)[O-])c(N3CC(C)CC(C)C3)n2)c1 (configuration not stated) | i | i | i | -12 | i | x | x | x
CCc1ccc(-c2cc(C)no2)cc1S(=O)(=O)N1CCN(c2cccc(C)c2C)CC1 | i | i | i | -10 | i | x | x | x
O=[N+]([O-])c1ccc(C(O)CSC(=S)N2CCCCC2)cc1 (configuration not stated) | i | i | i | -2 | i | x | x | x
CN(CC(=O)Nc1ccc(Cl)cc1)C1=NS(=O)(=O)c2ccccc21 | i | x | x | x | x | x | x | x
COc1ccc(Oc2ncc(CN3CCN(c4ccccc4)CC3)s2)cc1 | i | i | i | -3 | i | i | i | i
O=C(Nc1cccc(Cl)c1N1CCCC1)c1ccc([N+](=O)[O-])o1 | i | -10* | i | -5 | i | 34%* | i | 28%*
CCN1CCN(c2nc3c(c(=O)[nH]c(=O)n3C)n2Cc2ccccc2F)CC1 | i | i | i | -9 | i | x | x | x
CCn1nc(C(=O)Nc2cccc(C(F)(F)F)c2)c(Cl)c1Cl | i | -8.9* | i | -7 | i | 46%* | i | 28%*
O=C(N/N=C\c1cccc(Cl)c1)c1ccc(Cn2cc(Br)c([N+](=O)[O-])n2)o1 | i | -16* | i | -10 | i | 68%* | i | 32%*
C=C(C)Cn1c(SCC#N)nc2ccccc2c1=O | i | i | i | -8 | i | x | x | x
C[C@@H]1COC(=O)[C@H](Cc2ccc(F)cc2)CC/C=C\C[C@@H](CC(=O)NCCO)C(=O)N1 | i | x | x | x | x | x | x | x
Cc1c(C(=O)N2CCC[C@H]2C(N)=O)oc2c(F)cccc12 | i | i | i | -3 | i | i | i | i
CCOc1ccc(-c2cc(C(=O)N3CCN(c4ccccn4)CC3)c3ccccc3n2)cc1 | i | i | i | -8 | i | x | x | x
SMILES | KCNK3 block | KCNK9 block | KCNQ1 act | hERG protect | KCNQ1 block | KCNK9 block conf | Kir21 sel | KCNK9 uninduced
CCOc1cc(C(=O)NC(C)CCc2ccccc2)cc(OCC)c1OCC (configuration not stated) | i | i | i | -4 | i | i | i | i
O=C(NCc1ccccc1)c1c[nH]c2ccccc2c1=O | i | i | i | -10 | i | x | x | x
COc1ccc(CNC(=O)[C@H](C)NC(=O)[C@@H]2Cc3ccccc3CN2)cc1 | i | i | i | -5 | i | x | x | x
CN(C)CC/C=C1\c2ccccc2Sc2cc(F)c(Cl)cc21 | i | i | i | -18 | i | i | 49%* | i
COCCn1c(SCc2nc3ccccc3c(=O)[nH]2)nc2ccccc2c1=O | i | i | i | -21 | i | x | x | x
Cc1cc(SCC(=O)N/N=C/c2ccc(O)c(O)c2O)c(C)cc1Br | i | i | i | -50 | i | i | i | i
COc1ccc(Oc2ccc(C(F)(F)F)cc2NC(=O)c2ccc(F)cc2)cc1 | i | i | i | -11 | 6* | i | i | i
Cc1ccc(Cn2c(SCC(=O)N3CC(=O)Nc4ccccc43)nc3ccccc3c2=O)cc1 | i | i | i | -2 | i | i | i | i
CCOC(=O)CCSc1nc(C)cc(C(F)(F)F)c1C#N | i | i | i | -9 | i | x | x | x
CCOC(=O)c1sc(NC(=O)CSc2nnnn2-c2ccccc2)nc1C | i | i | i | -9 | i | x | x | x
CCNCC(=O)N1c2ccccc2CCc2ccc(NC(=O)OC(C)C)cc21 | i | -13* | i | -9 | i | 66%* | i | i
O=[N+]([O-])c1ccc(O)c(N=Cc2sc3ccccc3c2O)c1 | i | i | i | -18 | i | x | x | x
Cc1ccc(C)c(Cn2nnc3c(=O)[nH]c(C4CCCN(C(=O)C5CCCCC5)C4)nc32)c1 (configuration not stated) | i | -18* | i | -10 | i | 64%* | i | 25%*
